# Source: PubChem BioAssay
# DNMT1 inh: human DNMT1 methyltransferase inhibitors, primary screen, biochemical, molecular beacon, fluorescence, HinP1I cleavage, uHTS; inhibition (reported as % activation of signal), % at 10 µM; hit rate 0.83% among 360,000; in the data active = inhibition above about 50%
# LMPTP inh: LMPTP phosphatase inhibitors, primary screen, biochemical, fluorescence intensity, uHTS; Low molecular weight phosphotyrosine protein phosphatase (Homo sapiens), P24666; recombinant LMPTP-A, OMFP fluorogenic substrate; inhibition, % at 20 µM; hit rate 0.22% among 360,000;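 active = compounds that cut the enzyme signal by at least half of the control window in the single-dose screen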;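 note: plate controls were DMSO wells with enzyme plus substrate for no effect and substrate without enzyme for full effect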
# Target sequence (P24666 whole entry, looked up): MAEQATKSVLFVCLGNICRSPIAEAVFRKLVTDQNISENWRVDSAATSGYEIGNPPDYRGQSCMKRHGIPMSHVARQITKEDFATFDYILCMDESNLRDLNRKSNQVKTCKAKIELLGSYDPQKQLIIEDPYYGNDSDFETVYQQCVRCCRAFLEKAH
#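 Buffer or medium: Bis-Tris pH 6.0, DTT, detergent; Assay system: LMPTP-A enzyme; Quantity: 0.625 nM enzyme; Detection: endpoint fluorescence intensity; Times: 50 min dark incubation at room temperature; Controls: substrate-only low control, DMSO enzyme-plus-substrate high control; Doses: single 20 µM dose; Read-out: percent inhibition versus substrate-only and uninhibited controls; Reagent: 400 µM OMFP.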
# SUMO1 PPI mod: modulators of SUMO1 protein-protein interactions, primary screen, biochemical, uHTS; Small ubiquitin-related modifier 1 (Homo sapiens), P63165; SUMO1 binding to a labelled peptide, TR-FRET, 1 h; inhibition, % at 20 µM; hit rate 0.33% among 360,000; in the data active = inhibition above about 37%
# Target sequence (P63165 whole entry, looked up): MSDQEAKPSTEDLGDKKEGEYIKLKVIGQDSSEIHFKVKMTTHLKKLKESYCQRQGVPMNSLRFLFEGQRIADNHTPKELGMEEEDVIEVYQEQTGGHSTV
# NadD block: inhibitors of S. aureus NadD, primary screen, biochemical, colorimetric, uHTS. Nicotinate-nucleotide adenylyltransferase NadD (Staphylococcus aureus N315). purified NadD enzyme, colorimetric absorbance read-out. inhibition, % at 20 µM. hit rate 0.78% among 360,000. AID 602399, 2012; in the data active = inhibition above about 26%
# Scp-1 inhibitor: Scp-1 phosphatase inhibitors, primary screen, biochemical, colorimetric, uHTS; hit rate 0.88% among 340,000; Carboxy-terminal domain RNA polymerase II polypeptide A small phosphatase 1 (Homo …; Recombinant Scp1, phosphopeptide, malachite green phosphate absorbance; inhibition, % at 20 µM;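 active = inhibition above about 50% at 20 µM, limit read from the data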;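 note: plate controls were DMSO wells with enzyme for no effect and wells lacking enzyme for full effect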
# Target sequence (Q9GZU7 76-261 limits assumed): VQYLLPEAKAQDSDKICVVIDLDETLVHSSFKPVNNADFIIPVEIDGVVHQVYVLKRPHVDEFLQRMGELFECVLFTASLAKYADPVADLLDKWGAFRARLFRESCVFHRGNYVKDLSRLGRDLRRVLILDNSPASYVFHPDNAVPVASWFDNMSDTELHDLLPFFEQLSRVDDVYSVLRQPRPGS
#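 assay system = SCP-1 phosphatase catalytic domain, residues 76-261 | buffer or medium = 50 mM Tris acetate pH 5.5, 0.005% Tween-20, 10 mM MgCl2 | incubation = enzyme reaction 45 min at room temperature, colour 5 min, stabilisation 30 min | signal = Phosphate-binding colour reagent, absorbance read at 630 nm | measure = % inhibition at 20 µM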
# STEP block: STEP phosphatase inhibitors, primary screen, biochemical, fluorescence intensity, uHTS; Tyrosine-protein phosphatase non-receptor type 5 (Homo sapiens), P54829; recombinant STEP, OMFP fluorogenic substrate; inhibition, % at 20 µM; hit rate 0.25% among 360,000; AID 588621, 2011;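 active = inhibition at 20 µM, scaled per plate between control wells, above about 37%, limit read from the data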;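 note: 0% = DMSO with enzyme and substrate and 100% = substrate only without enzyme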
#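 material = STEP tyrosine phosphatase | reagent = fluorogenic phosphatase substrate OMFP at 25 µM final | doses = single compound dose of 20 µM, 1% DMSO final | schedule = 20 min reaction, room temperature, in the dark | measured by = fluorescence, 480/540 nm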
# An asterisk follows results filed as active; i = inactive; nt = not tested or not shown; + = active, no number. Rows were chosen to be rich in hits. Some 2.4% of all compounds tested hit in one or more screens of this group.
SMILES,DNMT1 inh,LMPTP inh,SUMO1 PPI mod,NadD block,Scp-1 inhibitor,STEP block
COc1cccc(OC)c1C(=O)N1CCN(Cc2ccccc2C)CC1,-3.4,-2.8,2.0,0.0,-11.9,2.0
C=C1[C@@H](OC(C)=O)C=C[C@@]2(C)C=CC(=O)[C@@](C)(OC(C)=O)[C@@H]2[C@@H](OC(C)=O)[C@]2(O)[C@@H](C)C(=O)O[C@H]2[C@H]1Cl,1.1,-0.4,-3.3,1.3,nt,-0.3
CC(=O)c1ccc(Sc2nnc(C)s2)c([N+](=O)[O-])c1,1.9,-1.7,-18.6,-5.2,-2.8,-3.1
N#CC(C#N)=C1C=C2C=C(N3CCOCC3)CCC2CC1 (stereo not given),+,22.1,-97.9,5.6,-4.4,-361.4
Fc1ccc(-n2cc(CNCCc3cccnc3)c(-c3ccccc3Cl)n2)cc1,-0.3,-3.1,-3.9,-7.9,-3.0,-1.2
CCN1/C(=C/C=C/c2sc3ccccc3[n+]2CC)Sc2ccccc21,28.9,62.4*,-31.2,5.9,3.8,3.1
COc1ccccc1CNS(=O)(=O)c1ccc(-n2cccn2)cc1,3.0,-0.5,-2.4,0.5,-7.5,-0.6
Cc1c(C(=O)OCC2CCCO2)[nH]c2c1C(=O)CC(c1ccco1)C2 (stereo not given),97.6*,52.7*,19.4,5.7,83.9*,2.9
N#Cc1c(N)c(C#N)c(-c2ccc3c(c2)OCO3)c2c1CCCC2,-7.0,3.6,43.6*,-6.4,-14.2,-0.4
O=C(COC(=O)c1ccc(F)c(S(=O)(=O)N2CCOCC2)c1)Nc1ccc2[nH]c(=O)[nH]c2c1,-0.7,-2.3,61.4*,1.0,-2.5,-1.6
Cc1ccc(S(=O)(=O)N(C)CC(=O)Nc2nc3ccccc3s2)cc1,-3.8,-0.6,-3.3,-3.9,-0.3,-0.9
Cc1cccc(N2C(=O)CC(Sc3nc(-c4ccccc4)c4cc(Cl)ccc4n3)C2=O)c1 (stereo not given),-5.0,1.2,44.2*,13.0,-7.3,-1.2
CC(=O)NS(=O)(=O)c1ccc(NC(=O)[C@@H]2CCCN2S(=O)(=O)c2ccc(Cl)cc2)cc1,-3.5,-0.7,27.7,7.6,-1.4,1.5
COc1ccc(Cc2c(C)nc(N)nc2Cl)cc1,3.0,2.0,1.2,3.3,5.8,-0.3
C[C@@H]1CC[C@]2(C(=O)O)CC[C@]3(C)C(=CCC4[C@@]5(C)CC[C@H](O)[C@@](C)(C(=O)O)C5CC[C@]43C)C2[C@]1(C)O (stereo not given in full),8.7,-2.2,3.2,1.4,1.6,-6.0
C[C@H]1[C@H](C)CC[C@]2(C(=O)O)CC[C@]3(C)C(=CC[C@@H]4[C@@]5(C)C[C@@H](O)[C@H](O)C(C)(C)[C@@H]5CC[C@]43C)[C@H]12,6.5,-6.0,-4.3,34.7*,9.3,-3.8
CC(=O)NC(C)(c1ccccc1)c1nc(-c2cc(F)cc(F)c2)cs1 (stereo not given),-0.1,0.2,9.6,-1.9,nt,-2.9
COc1ccc(NC(=O)c2c[nH]c(=O)n(-c3ccc(C)c(C)c3)c2=O)c(OC)c1,29.8,-3.6,42.5*,-1.9,-9.8,-6.6
Cc1ccc2c(C)c(C(=O)N(Cc3ccc(F)cc3)C3CCS(=O)(=O)C3)oc2c1 (stereo not given),-2.3,0.6,4.2,-8.7,-1.7,1.8
Cc1cc(N=Nc2ccc(C)c(N=Nc3cc(C)c(N)cc3N)c2)c(N)cc1N,-25.5,4.2,-199.4,29.8*,-4.5,2.5
O=C(Nc1nnc(SCc2ccccn2)s1)C1CC(=O)N(c2ccc(F)cc2)C1 (stereo not given),-10.1,1.3,-2.1,5.0,-7.1,1.3
O=C(CSC(=S)N1CCOCC1)Nc1nc(-c2ccccc2)c(-c2ccccc2)o1,-16.7,2.8,2.9,15.0,-5.2,0.1
COc1ccc(-n2nc(C(=O)NCC(=O)NCCC3=CCCCC3)c3ccccc3c2=O)cc1,0.0,0.8,-12.4,-8.1,-3.1,0.3
Cc1ccc(/C(=N/Nc2nc3ccccc3s2)C2=C(O)c3ccccc3C2=O)cc1,-42.9,1.2,5.0,34.0*,-10.7,-5.5
COc1ccc(-c2nc(CN3CCCCC3c3nccn3C)c(C)o2)c(C)c1C (stereo not given),-4.8,0.2,-0.8,-8.8,-5.9,-1.6
SMILES,DNMT1 inh,LMPTP inh,SUMO1 PPI mod,NadD block,Scp-1 inhibitor,STEP block
N#C/C(=C\c1ccc(-c2ccc(C(=O)O)cc2)o1)c1nc2ccccc2[nH]1,-0.7,8.4,2.7,5.9,56.9*,60.3*
COc1ccccc1N=Nc1ccc(O)c2ncccc12,1.8,7.3,-16.3,30.9*,-14.2,8.2
O=C(CC(=O)Nc1ccc(F)cc1)Nc1ccc(F)cc1,3.6,-1.1,2.7,-0.8,-4.5,-3.6
Cc1cc(=O)oc2cc(OCC(=O)c3ccc4c(c3)NC(=O)CO4)ccc12,15.9,39.1,42.4*,3.4,2.7,2.5
CCOC(=O)c1c2c(n(Cc3ccccc3)c1C)C(=O)C(=O)c1ccccc1-2,93.1*,13.8,16.4,1.0,-7.7,1.6
O=C1C(=C(I)I)c2ccccc2-c2ccccc21,114.8*,37.3,35.9*,19.6,44.3,11.0
CN1CCN(c2ccc(C(CC(N)=O)NC(=O)Cc3ccc(Br)cc3)cc2[N+](=O)[O-])CC1 (stereo not given),0.8,-0.6,8.0,-2.2,-1.3,1.0
CC(C)Nc1ncnc2c1cnn2-c1ccc(Cl)cc1,86.1*,1.5,0.8,-4.7,-1.6,-4.0
CCCC(=O)Nc1nc(C)c(-c2csc(Nc3ccccc3OC)n2)s1,-24.0,1.9,4.0,8.0,0.6,-0.7
COc1ccc(/C=N/Nc2ncnc3c2[nH]c2ccccc23)c(OC)c1OC,20.3,0.1,-2.6,7.9,6.5,-1.3
C/C(=C/c1ccccc1)C(=O)N1CCN(c2ccc(F)cc2)CC1,1.8,0.5,0.5,-3.6,6.4,0.9
CC(=O)OC(C)C1C2=C(C(=O)CC1(C)O)C(=O)c1c(ccc(-c3ccc4c(c3O)C(=O)C3=C(C4=O)C(C(C)OC(C)=O)C(C)(O)CC3=O)c1O)C2=O (stereo not given),-15.7,1.5,21.2,45.0*,2.2,4.9
